# This is a sample that favours compounds with a hit; in the whole collection about 3% have one here.
# PLC-beta3 inh – blocks human PLC-beta3 enzyme activity. Q01970. Purified PLC-beta3, fluorogenic substrate, fluorescence. inhibition, % at 12.2 µM. actives 0.18% (n = 370,000). AID 720704; in the data active means inhibition above about 11%;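 further: 0% = median of compound wells on plate and 100% = full blocker control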
# PLC-gamma1 inh – blocks human PLC-gamma1 enzyme activity. purified PLC-gamma1, fluorogenic substrate, fluorescence. inhibition, % at 12.2 µM. actives 0.84% (n = 370,000). AID 720700; in the data active means inhibition above about 9.5%
# Tn7 DDE FP – DD(E)-Tn7 binding inhibition, primary FP screen. P02675. FP displacement of FITC-Tn7 peptide from fibrin DD(E); 0% = median of compound wells per plate. inhibition, % at 8.3 µM. actives 0.13% (n = 370,000). AID 720508;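 active means inhibition above the mean of compounds falling within the control limits plus 3 SD of them, cut at about 14% in these data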;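 further: 0% = plate median of compound wells and 100% = 10 µM Aha-Tn7 peptide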
#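 Assay system: Human fibrin DD(E) protein | Medium: Tris buffer with calcium and detergent, pH 7.8 | Reagent: 0.1 µM fluorescent Tn7 | Compound dosing: Single point at 8.3 µM | Times: 10 min preincubation, 3 h with tracer, room temperature | Detection: Fluorescence polarization of the labelled Tn7 tracer | Controls: Aha-Tn7 high control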
# Tn6 DDE FP – DD(E)-Tn6 binding inhibition, primary FP screen; Fibrin DD(E) TRITC-Tn6 fluorescence polarization displacement; inhibition, % at 8.3 µM; actives 0.21% (n = 370,000); AID 720509;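 active means inhibition above a per-campaign cutoff: mean of compounds within control limits plus 3 SD, cut at about 15% in these data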;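 further: 0% = median of all compound wells on the plate and 100% = blocking peptide control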
# proKLK7 act – activators of human kallikrein-7 zymogen | P49862 | purified proKLK7, EDANS-DABCYL substrate fluorescence; 100% is mature enzyme control, 0% vehicle | activation, % at 7 µM | actives 0.9% (n = 370,000) | AID 652039;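 active means activation above the mean of all tested compounds plus 3 SD, computed per campaign excluding outliers beyond control limits, cut at about 13% in these data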
# Target sequence (P49862 whole entry, looked up): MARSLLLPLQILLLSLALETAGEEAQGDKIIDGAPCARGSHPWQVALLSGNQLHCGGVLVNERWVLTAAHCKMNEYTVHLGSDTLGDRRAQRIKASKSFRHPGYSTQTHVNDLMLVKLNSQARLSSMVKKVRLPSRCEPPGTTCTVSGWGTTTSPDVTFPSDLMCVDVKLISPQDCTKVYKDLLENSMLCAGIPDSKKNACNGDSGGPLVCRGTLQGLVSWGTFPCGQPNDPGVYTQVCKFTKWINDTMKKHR
# NRP1-CendR mod – NRP-1/CendR interaction modulation | O14786 | FAM-RPARPAR peptide binding to NRP-1, fluorescence polarization | inhibition, % at 25 µM | actives 0.85% (n = 360,000) | AID 602438;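 active means inhibition or corrected inhibition above about 18%, plus a signal ratio from 0.5 to 1.5, limit read from the data, passing the limit was not always enough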
# * marks the source's active call; other numbers are inactive results; i = inactive; . = not tested or not shown.
SMILES,PLC-beta3 inh,PLC-gamma1 inh,Tn7 DDE FP,Tn6 DDE FP,proKLK7 act,NRP1-CendR mod
C[C@H](NC(=O)OCc1ccccc1)[P+](=O)O,5,2,-1,-4,0,.
COC(=O)C1=C(c2cccc(C#N)c2)C[C@@H]2CC[C@H]1N2C(=O)NCC1CC1,2,2,3,4,0,1
CC(C)(C)NC(=O)CN1C(=O)[C@@H](Cc2c[nH]c3ccccc23)N=C(c2ccccc2)c2ccccc21,1,1,2,-1,0,.
CC(NCc1cccc(Cl)c1Cl)C(O)c1ccccc1 (centres undefined),2,-1,6,5,0,-9
COC(=O)C1=C(c2ccc(C(C)=O)cc2)C[C@@H]2CC[C@H]1N2C(=O)N1CCC(O)CC1,0,2,-2,-5,0,29*
CN1CCc2cc3c(c4c2C1Cc1ccccc1-4)OCO3 (centres undefined),-194,-126,9,15,-1,51*
O=C(NCCN1CCC2(CC1)C(=O)NCN2c1ccccc1)c1ccc(F)c(F)c1,1,2,2,2,0,.
COC(=O)C1=C(c2cccc(C#N)c2)C[C@@H]2CC[C@H]1N2C(=O)NCCc1ccccc1,-2,-1,13,3,0,26*
COC(=O)C1=C(c2ccc(-c3ccccc3)c(F)c2)C[C@@H]2CC[C@H]1N2C(=O)NCc1cc(C)oc1C(F)(F)F,8,10.0*,4,-5,-1,4
Cc1cc(O)c2c(c1)C(=O)[C@@]13C(=C2O)C(=O)[C@H]2C(O)[C@@H]1[C@H]1C(O)[C@@H]3C(=O)C3=C(O)c4c(O)cc(C)cc4C(=O)[C@@]312 (some centres undefined),-4,6,-8,4,0,.
CCN(CC)C(=O)c1ccc(N(Cc2ccccc2)S(C)(=O)=O)cc1,-7,2,-3,4,0,8
COC(=O)C1=C(c2ccc(F)cc2F)C[C@@H]2CC[C@H]1N2C(=O)N1CCOCC1,3,-1,-3,3,0,16
COCCCn1c(N)c(C(=O)Nc2ccccc2)c2nc3ccccc3nc21,-39,-28,-2,-4,-6,-2
CCN(CC)C(=O)c1ccc2c(c1)C1C=CCC1C(C(=O)O)N2 (centres undefined),-33,-20,6,-2,0,45*
O=C1C2CC=CCC2C(=O)N1SC(Cl)(Cl)Cl (centres undefined),8,4,1,5,0,.
CCOC(=O)c1ccccc1C(=O)OCC,1,0,0,-5,1,44*
CN(C)c1ccc(N=Cc2c(O)n(CCC3=CCCCC3)c(=O)[nH]c2=O)cc1,.,.,.,.,.,61*
CCCCn1c(NC(=O)c2ccc(Br)o2)c(C(=O)OCC)c2nc3ccccc3nc21,i,i,4,2,19*,-20
COC(=O)C1=C(c2ccc(F)cc2F)C[C@@H]2CC[C@H]1N2C(=O)N1CCCC1,3,0,3,1,-1,28*
CN(C)C(CNC(=O)Cc1c(Cl)cccc1Cl)c1ccccc1 (centres undefined),0,1,0,1,0,26*
COc1cccc(-n2c(O)c(C=Nc3c(C)n(C)n(-c4ccccc4)c3=O)c(=O)[nH]c2=O)c1,-17,-13,-3,-2,-1,10
CC(C)(C)n1nnnc1C(c1ccnc2ccccc12)N1CCC2(CC1)C(=O)NCN2c1ccccc1 (centres undefined),-2,0,3,-4,2,36*
COc1ccc(-n2c(O)c(C=Nc3c(C)n(C)n(-c4ccccc4)c3=O)c(=O)[nH]c2=O)cc1,2,0,4,17*,0,0
COC(=O)C1=C(c2ccc(OC(F)(F)F)cc2)C[C@@H]2CC[C@H]1N2C(=O)N1CCC(C)CC1,-2,1,5,-3,0,29*
CC(C)(C)n1cc(C(=O)c2ccccc2)cc1-c1ccccc1,-7,-2,4,1,0,21*
SMILES,PLC-beta3 inh,PLC-gamma1 inh,Tn7 DDE FP,Tn6 DDE FP,proKLK7 act,NRP1-CendR mod
COC(=O)C1=C(c2ccc(F)cc2OCc2ccccc2)C[C@@H]2CC[C@H]1N2C(=O)NCCNC(C)=O,0,3,1,0,0,30*
CC(=O)NCC1=C(c2ccc(S(C)(=O)=O)cc2)C[C@@H]2CC[C@H]1N2CCOc1ccccc1,2,1,4,3,0,.
COCCCn1c(N)c(C(=O)NCc2ccco2)c2nc3ccccc3nc21,-483,-352,-5,3,34*,.
CCN(CC)C(=O)c1ccc2c(c1)C1C(Cl)C(Sc3ccccc3[N+](=O)[O-])CC1C(C(=O)O)N2 (centres undefined),.,.,.,.,.,46*
CN(C)C(=O)Oc1ccc(C(=O)c2ccccc2)cc1,2,0,8,1,-1,5
CC(=O)N1c2ccccc2C(c2ccccc2)=NCC1C(=O)NC1CCCCC1 (centres undefined),2,-1,2,6,1,.
CCCCn1c(NS(=O)(=O)c2ccccc2)c(C(=O)OCC)c2nc3ccccc3nc21,i,i,-6,-8,8,-7
N#CCC[C@@H]1CC[C@]2(CCCN(Cc3ccncc3)C2)O1,-2,-2,9,1,0,.
COC(=O)C1=C(c2ccc(OC(F)(F)F)cc2)C[C@@H]2CC[C@H]1N2C(=O)N1CCOCC1,-1,-2,-4,2,0,11
O=C1c2cccc(N3CCNCC3)c2C2CCCCN12 (centres undefined),-2,-2,0,-11,0,21*
CCCOC(=O)c1ccccc1C(=O)OCCC,-2,-2,2,2,-1,7
CCOC(=O)[C@]12Cc3cc(Cl)ccc3[C@H]1N(C1CCCCC1)C(=O)c1ccccc12,.,.,.,.,.,11
COc1ccc(Cc2cn(C)c(N)n2)cc1,-7,-5,3,-2,-1,.
CC(c1ccccc1)n1cc(C(=O)NC2CCCC2)nn1 (centres undefined),0,1,2,2,0,.
O=C(NC1CN2CCC1CC2)c1cc(-c2ccc(Cl)cc2)nc2ccccc12 (centres undefined),-4,-6,7,6,1,.
Brc1ccccc1,11*,8,4,2,0,0
COC(=O)C1=C(c2ccc(F)cc2F)C[C@@H]2CC[C@H]1N2C(=O)N1CCCCC1,1,-2,7,-1,0,22*
C=CCN1CC[C@]23c4c5ccc(O)c4OC2C(=O)CC[C@@]3(O)[C@H]1C5 (some centres undefined),-1,2,-8,10,0,.
COC(=O)[C@H]1C[C@@]2(C)c3ccccc3N[C@H]2N1,4,1,-6,-2,1,.

# High-throughput results from PubChem.
